{"source": "ChEMBL document CHEMBL2016504", "about": "“New saccharin derivatives as tyrosinase inhibitors” (Bioorg Med Chem, 2012)"}
{"system": "Musa x paradisiaca", "assay": "Competitive inhibition of banana tyrosinase using catechol as substrate by Lineweaver-Burk plot analysis", "method_in_brief": "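Banana PPO was partially purified: ammonium sulfate to 80% saturation, dialysis in 5 mM phosphate, then a Sepharose 4B-tyrosine-p-aminobenzoic acid affinity column eluted with 1 M NaCl, 5 mM phosphate, pH 7.0. Catechol oxidation was read as the rise in A420, in duplicate, corrected for non-enzymatic change. Ki and inhibition type came from Lineweaver–Burk 1/V vs 1/[S] plots at two inhibitor levels (0.01–0.20 mM).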", "units": {"Kic": "µM"}}
{"smiles": "O=C(Nc1ccc(F)cc1)Nc1ccc2c(c1)S(=O)(=O)NC2=O", "Kic": 15.6}
{"smiles": "O=C(Nc1cccc(Cl)c1)Nc1ccc2c(c1)S(=O)(=O)NC2=O", "Kic": 5.85}
{"smiles": "O=C1NS(=O)(=O)c2cc(NC(=S)Nc3ccccc3F)ccc21", "Kic": 4.23}
{"smiles": "O=C(Nc1cccc(F)c1)Nc1ccc2c(c1)S(=O)(=O)NC2=O", "Kic": 12.1}
{"smiles": "O=C1NS(=O)(=O)c2cc(NC(=S)Nc3ccccc3)ccc21", "Kic": 10.7}
{"smiles": "O=C(Nc1ccc2c(c1)S(=O)(=O)NC2=O)Nc1ccccc1F", "Kic": 35.1}
{"smiles": "O=C1NS(=O)(=O)c2cc(NC(=S)Nc3ccc([N+](=O)[O-])cc3)ccc21", "Kic": 19.5}
{"smiles": "O=C1NS(=O)(=O)c2cc(NC(=S)Nc3cccc(I)c3)ccc21", "Kic": 3.95}
{"smiles": "O=C(Nc1ccc(Cl)cc1)Nc1ccc2c(c1)S(=O)(=O)NC2=O", "Kic": 40.2}
{"smiles": "Cc1ccc(NC(=O)Nc2ccc3c(c2)S(=O)(=O)NC3=O)cc1", "Kic": 16.2}
{"smiles": "Nc1ccc2c(c1)S(=O)(=O)NC2=O", "Kic": 13.6}
{"smiles": "COc1ccc(NC(=O)Nc2ccc3c(c2)S(=O)(=O)NC3=O)cc1", "Kic": 16.6}
{"smiles": "Cc1ccc(NC(=S)Nc2ccc3c(c2)S(=O)(=O)NC3=O)cc1", "Kic": 9.96}
{"smiles": "O=C(Nc1ccc([N+](=O)[O-])cc1)Nc1ccc2c(c1)S(=O)(=O)NC2=O", "Kic": 22}
{"smiles": "O=C1NS(=O)(=O)c2cc(NC(=S)Nc3cccc(F)c3)ccc21", "Kic": 11.1}
{"smiles": "O=C1NS(=O)(=O)c2cc(NC(=S)Nc3cc(Cl)cc(Cl)c3)ccc21", "Kic": 13.7}
{"smiles": "O=C(Nc1ccccc1)Nc1ccc2c(c1)S(=O)(=O)NC2=O", "Kic": 13.4}
{"smiles": "O=C1NS(=O)(=O)c2cc(NC(=S)Nc3ccc(F)cc3)ccc21", "Kic": 14.8}
{"smiles": "COc1ccc(NC(=S)Nc2ccc3c(c2)S(=O)(=O)NC3=O)cc1", "Kic": 9.81}
{"smiles": "O=C1NS(=O)(=O)c2cc(NC(=S)Nc3cccc(Cl)c3)ccc21", "Kic": 28.3}
{"smiles": "COc1cccc(NC(=O)Nc2ccc3c(c2)S(=O)(=O)NC3=O)c1", "Kic": 14.1}
{"smiles": "O=C(Nc1ccc(Cl)c(Cl)c1)Nc1ccc2c(c1)S(=O)(=O)NC2=O", "Kic": 14.9}
{"smiles": "O=C1NS(=O)(=O)c2cc(NC(=S)Nc3ccc(Cl)cc3Cl)ccc21", "Kic": 10.1}
{"smiles": "O=C(Nc1cccc([N+](=O)[O-])c1)Nc1ccc2c(c1)S(=O)(=O)NC2=O", "Kic": 16.9}
{"molecular_target": "not listed separately", "assay": "Inhibition of desert banana tyrosinase using p-cresol as substrate", "set-up": "species or system Musa acuminata", "units": {"IC50": "µM", "Ki": "µM"}}
{"smiles": "O[C@@H](CS)[C@@H](O)CS", "note": "(relative stereo) [DITHIOTHREITOL]", "IC50": 63}
{"smiles": "O=C1O[C@H]([C@@H](O)CO)C(O)=C1O", "note": "[ASCORBIC ACID]", "IC50": 437, "Ki": 530}
{"smiles": "N[C@@H](CS)C(=O)O", "note": "[CYSTEINE]", "IC50": 322}
{"smiles": "O=S(O)S(=O)(=O)O", "note": "[SODIUM METABISULFITE]", "IC50": 65}
